# In ChEMBL document CHEMBL1131323, “Inhibition of membrane-type 1 matrix metalloproteinase by hydroxamate inhibitors: an examination of the subsite pocket” (J Med Chem, 1998):
# Target: Stromelysin-1 (Homo sapiens, UniProt P08254)
# Assay: Activity against Matrix metalloprotease-3 (MMP-3).
# In short: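 MMP-3 purified from human fibroblast culture medium, used at 0.3 U/mL. Substrate was radiolabeled proteoglycan entrapped in polyacrylamide particles (3.5 mg dry beads). IC50 values read from dose-dependent inhibition curves.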
# Stromelysin-1, sequence (P08254 whole entry): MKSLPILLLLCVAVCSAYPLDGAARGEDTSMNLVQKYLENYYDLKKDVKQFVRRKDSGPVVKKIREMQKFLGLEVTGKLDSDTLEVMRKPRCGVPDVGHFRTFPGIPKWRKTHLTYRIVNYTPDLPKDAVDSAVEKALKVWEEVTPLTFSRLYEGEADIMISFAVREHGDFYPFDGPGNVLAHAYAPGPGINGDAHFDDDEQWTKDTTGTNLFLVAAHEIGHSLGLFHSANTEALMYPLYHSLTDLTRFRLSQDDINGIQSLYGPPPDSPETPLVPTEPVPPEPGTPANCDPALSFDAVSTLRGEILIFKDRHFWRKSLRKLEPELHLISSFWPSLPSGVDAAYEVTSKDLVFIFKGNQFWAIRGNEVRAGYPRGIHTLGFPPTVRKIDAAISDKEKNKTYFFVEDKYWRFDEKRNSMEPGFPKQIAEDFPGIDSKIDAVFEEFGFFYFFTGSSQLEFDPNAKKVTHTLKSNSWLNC
row,SMILES,IC50
1,CNC(=O)[C@@H](NC(=O)[C@H](CC(C)C)[C@H](C)C(=O)NO)c1ccccc1,1.9 nM
2,CNC(=O)[C@H](Cc1cccc2c1CCCC2)NC(=O)[C@H](CC(C)C)[C@H](C)C(=O)NO,0.6 nM
3,CNC(=O)[C@@H](NC(=O)[C@@H](CC(=O)NO)CC(C)C)c1ccccc1,4.4 nM
4,CNC(=O)[C@@H](NC(=O)[C@H](CCCc1ccccc1)CC(=O)NO)c1ccccc1,9.6 nM
5,CNC(=O)[C@@H](NC(=O)[C@H](CC(C)C)[C@H](CN1CCOCC1)C(=O)NO)c1ccccc1,61 nM
6,CNC(=O)[C@H](Cc1c[nH]c2ccccc12)NC(=O)[C@@H](CC(=O)NO)CC(C)C [ILOMASTAT],1.9 nM

# Second part, the molecule after the results:
row,IC50,SMILES
1,17 nM,CNC(=O)[C@@H](NC(=O)[C@H](CCc1ccccc1)CC(=O)NO)c1ccccc1
2,100 nM,CCCCCCCCC[C@H](CC(=O)NO)C(=O)N[C@H](C(=O)NC)c1ccccc1
3,2.3 nM,CNC(=O)[C@@H](NC(=O)[C@@H](CC(=O)NO)CC(C)C)C1CCCCC1

# Target: Matrix metalloproteinase-14 (Homo sapiens, UniProt P50281)
# Assay: Activity against deletion mutant of MT1-MMP lacking the transmembrane domain (deltaMT1)
row,SMILES,IC50
1,CNC(=O)[C@@H](NC(=O)[C@H](CC(C)C)[C@H](C)C(=O)NO)c1ccccc1,56 nM
2,CNC(=O)[C@@H](NC(=O)[C@H](CC(C)C)[C@H](C)C(=O)NO)C1CCCCC1,13 nM
3,CNC(=O)[C@@H](NC(=O)[C@H](CCCc1ccccc1)CC(=O)NO)C(C)(C)C,1.9 nM
4,CNC(=O)[C@H](Cc1cccc2c1CCCC2)NC(=O)[C@H](CC(C)C)[C@H](C)C(=O)NO,2.08 nM
5,CNC(=O)[C@@H](NC(=O)[C@@H](CC(=O)NO)CC(C)C)c1ccccc1,19.3 nM
6,CNC(=O)[C@@H](NC(=O)[C@H](CCCc1ccccc1)CC(=O)NO)c1ccccc1,8.5 nM
7,CNC(=O)[C@@H](NC(=O)[C@H](CC(C)C)[C@H](CN1CCOCC1)C(=O)NO)c1ccccc1,72 nM
8,"CNC(=O)[C@@H](NC(=O)C(CC(C)C)C(O)C(=O)NO)C(C)(C)C (single isomer, unassigned)",1.82 nM
9,CNC(=O)[C@H](Cc1ccccc1)NC(=O)[C@H](CC(C)C)[C@H](CSc1cccs1)C(=O)NO [BATIMASTAT],3 nM
10,CNC(=O)[C@H](Cc1c[nH]c2ccccc12)NC(=O)[C@@H](CC(=O)NO)CC(C)C [ILOMASTAT],13.4 nM

# More lines, in order of falling IC50, values ahead:
row,IC50,SMILES
1,105 nM,CNC(=O)[C@@H](NC(=O)[C@H](CCc1ccccc1)CC(=O)NO)c1ccccc1
2,17.6 nM,CCCCCCCCC[C@H](CC(=O)NO)C(=O)N[C@H](C(=O)NC)c1ccccc1
3,2.5 nM,CNC(=O)[C@@H](NC(=O)[C@H](CCCc1ccccc1)CC(=O)NO)C(C)C
4,2.3 nM,CNC(=O)[C@@H](NC(=O)[C@@H](CC(=O)NO)CC(C)C)C1CCCCC1
5,1.9 nM,CNC(=O)[C@@H](NC(=O)[C@@H](CC(=O)NO)CC(C)C)C(C)(C)C [RO-319790]

# Target: Matrix metalloproteinase-9 (Homo sapiens, UniProt P14780)
# Assay: Activity against Matrix metalloprotease-9 (MMP-9).
# Matrix metalloproteinase-9, sequence (P14780 whole entry): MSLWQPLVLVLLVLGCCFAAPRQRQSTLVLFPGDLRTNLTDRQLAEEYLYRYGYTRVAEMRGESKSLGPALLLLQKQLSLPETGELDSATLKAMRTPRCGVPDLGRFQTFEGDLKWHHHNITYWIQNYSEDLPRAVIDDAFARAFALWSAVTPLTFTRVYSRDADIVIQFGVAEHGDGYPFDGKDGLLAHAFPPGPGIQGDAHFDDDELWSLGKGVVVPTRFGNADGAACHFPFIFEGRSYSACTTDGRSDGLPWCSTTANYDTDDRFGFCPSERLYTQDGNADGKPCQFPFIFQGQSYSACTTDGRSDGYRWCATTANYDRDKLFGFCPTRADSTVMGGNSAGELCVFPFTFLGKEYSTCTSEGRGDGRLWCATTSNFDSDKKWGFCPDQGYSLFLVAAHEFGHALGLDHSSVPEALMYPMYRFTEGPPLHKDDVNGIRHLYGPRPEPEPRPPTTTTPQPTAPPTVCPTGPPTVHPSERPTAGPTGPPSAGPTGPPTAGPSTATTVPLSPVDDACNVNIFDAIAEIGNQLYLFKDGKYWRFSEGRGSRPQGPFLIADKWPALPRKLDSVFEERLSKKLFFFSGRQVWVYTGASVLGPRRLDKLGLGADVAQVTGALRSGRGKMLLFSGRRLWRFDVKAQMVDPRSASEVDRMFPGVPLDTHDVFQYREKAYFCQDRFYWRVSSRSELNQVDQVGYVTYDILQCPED
row,SMILES,IC50
1,CNC(=O)[C@@H](NC(=O)[C@H](CC(C)C)[C@H](C)C(=O)NO)c1ccccc1,3.9 nM
2,CNC(=O)[C@@H](NC(=O)[C@H](CC(C)C)[C@H](C)C(=O)NO)C1CCCCC1,0.9 nM
3,CNC(=O)[C@@H](NC(=O)[C@H](CCCc1ccccc1)CC(=O)NO)C(C)(C)C,1.3 nM
4,CNC(=O)[C@H](Cc1cccc2c1CCCC2)NC(=O)[C@H](CC(C)C)[C@H](C)C(=O)NO,0.3 nM
5,CNC(=O)[C@@H](NC(=O)[C@@H](CC(=O)NO)CC(C)C)c1ccccc1,14 nM
6,CNC(=O)[C@@H](NC(=O)[C@H](CCCc1ccccc1)CC(=O)NO)c1ccccc1,3.3 nM
7,CNC(=O)[C@@H](NC(=O)[C@H](CC(C)C)[C@H](CN1CCOCC1)C(=O)NO)c1ccccc1,45 nM
8,CNC(=O)[C@H](Cc1ccccc1)NC(=O)[C@H](CC(C)C)[C@H](CSc1cccs1)C(=O)NO [BATIMASTAT],0.2 nM

# Second part, the molecule after the results:
row,IC50,SMILES
1,11 nM,CNC(=O)[C@@H](NC(=O)[C@H](CCc1ccccc1)CC(=O)NO)c1ccccc1
2,0.2 nM,CCCCCCCCC[C@H](CC(=O)NO)C(=O)N[C@H](C(=O)NC)c1ccccc1
3,2.8 nM,CNC(=O)[C@@H](NC(=O)[C@H](CCCc1ccccc1)CC(=O)NO)C(C)C
4,5 nM,CNC(=O)[C@@H](NC(=O)[C@@H](CC(=O)NO)CC(C)C)C1CCCCC1
5,12 nM,CNC(=O)[C@@H](NC(=O)[C@@H](CC(=O)NO)CC(C)C)C(C)(C)C [RO-319790]

# Target: 72 kDa type IV collagenase (Homo sapiens, UniProt P08253)
# Assay: Activity against Matrix metalloprotease-2 (MMP-2).
# 72 kDa type IV collagenase, sequence (P08253 whole entry): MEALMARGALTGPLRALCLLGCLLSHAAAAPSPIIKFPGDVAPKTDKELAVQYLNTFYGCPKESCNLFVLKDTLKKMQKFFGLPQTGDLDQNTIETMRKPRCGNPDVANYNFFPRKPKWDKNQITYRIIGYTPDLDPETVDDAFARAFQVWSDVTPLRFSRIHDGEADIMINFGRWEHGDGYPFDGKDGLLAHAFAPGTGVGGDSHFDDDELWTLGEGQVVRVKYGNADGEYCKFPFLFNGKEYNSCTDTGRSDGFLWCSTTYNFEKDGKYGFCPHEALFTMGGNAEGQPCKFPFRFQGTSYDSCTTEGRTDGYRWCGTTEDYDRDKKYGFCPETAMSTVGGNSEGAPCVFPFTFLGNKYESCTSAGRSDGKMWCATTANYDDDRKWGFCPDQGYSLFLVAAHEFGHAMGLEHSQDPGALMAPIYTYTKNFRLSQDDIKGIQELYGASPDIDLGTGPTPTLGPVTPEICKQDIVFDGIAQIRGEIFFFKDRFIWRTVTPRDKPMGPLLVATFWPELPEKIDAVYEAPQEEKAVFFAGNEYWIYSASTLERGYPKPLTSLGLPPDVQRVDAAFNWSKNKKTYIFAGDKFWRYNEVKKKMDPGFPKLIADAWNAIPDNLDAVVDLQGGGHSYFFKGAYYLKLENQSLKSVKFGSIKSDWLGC
row,SMILES,IC50
1,CNC(=O)[C@@H](NC(=O)[C@H](CC(C)C)[C@H](C)C(=O)NO)c1ccccc1,7.5 nM
2,CNC(=O)[C@H](Cc1cccc2c1CCCC2)NC(=O)[C@H](CC(C)C)[C@H](C)C(=O)NO,0.3 nM
3,CNC(=O)[C@@H](NC(=O)[C@@H](CC(=O)NO)CC(C)C)c1ccccc1,42.5 nM
4,CNC(=O)[C@@H](NC(=O)[C@H](CCCc1ccccc1)CC(=O)NO)c1ccccc1,3.2 nM

# Further lines, results first:
row,IC50,SMILES
1,46.3 nM,CNC(=O)[C@@H](NC(=O)[C@H](CCc1ccccc1)CC(=O)NO)c1ccccc1
2,1.6 nM,CCCCCCCCC[C@H](CC(=O)NO)C(=O)N[C@H](C(=O)NC)c1ccccc1
3,8.4 nM,CNC(=O)[C@@H](NC(=O)[C@@H](CC(=O)NO)CC(C)C)C1CCCCC1
4,7.4 nM,CNC(=O)[C@@H](NC(=O)[C@@H](CC(=O)NO)CC(C)C)C(C)(C)C [RO-319790]

# Target: T1, Interstitial collagenase (Homo sapiens, UniProt P03956)
# T1 sequence (P03956 whole entry): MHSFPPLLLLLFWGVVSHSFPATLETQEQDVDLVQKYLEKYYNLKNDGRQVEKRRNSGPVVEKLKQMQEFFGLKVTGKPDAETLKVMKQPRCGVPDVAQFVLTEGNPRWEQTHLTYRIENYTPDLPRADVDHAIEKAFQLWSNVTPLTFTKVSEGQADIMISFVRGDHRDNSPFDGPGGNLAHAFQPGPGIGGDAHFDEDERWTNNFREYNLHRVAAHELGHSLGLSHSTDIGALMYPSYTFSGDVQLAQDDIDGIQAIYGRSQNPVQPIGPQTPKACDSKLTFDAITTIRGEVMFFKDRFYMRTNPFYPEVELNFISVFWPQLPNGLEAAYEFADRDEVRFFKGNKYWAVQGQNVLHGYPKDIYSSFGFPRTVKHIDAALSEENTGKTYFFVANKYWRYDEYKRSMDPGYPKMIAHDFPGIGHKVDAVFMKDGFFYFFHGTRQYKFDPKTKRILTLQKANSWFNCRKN
# Assay: Activity against Matrix metalloprotease-1 (MMP-1).
row,SMILES,IC50
1,CNC(=O)[C@@H](NC(=O)[C@H](CC(C)C)[C@H](C)C(=O)NO)c1ccccc1,3 nM
2,CNC(=O)[C@@H](NC(=O)[C@H](CC(C)C)[C@H](C)C(=O)NO)C1CCCCC1,2.9 nM
3,CNC(=O)[C@H](Cc1cccc2c1CCCC2)NC(=O)[C@H](CC(C)C)[C@H](C)C(=O)NO,0.3 nM
4,CNC(=O)[C@@H](NC(=O)[C@@H](CC(=O)NO)CC(C)C)c1ccccc1,15 nM
5,CNC(=O)[C@@H](NC(=O)[C@H](CCCc1ccccc1)CC(=O)NO)c1ccccc1,89 nM
6,CNC(=O)[C@@H](NC(=O)[C@H](CC(C)C)[C@H](CN1CCOCC1)C(=O)NO)c1ccccc1,3.5 nM

# More lines, now with the values ahead:
row,IC50,SMILES
1,92 nM,CNC(=O)[C@@H](NC(=O)[C@H](CCc1ccccc1)CC(=O)NO)c1ccccc1
2,90 nM,CCCCCCCCC[C@H](CC(=O)NO)C(=O)N[C@H](C(=O)NC)c1ccccc1
3,93 nM,CNC(=O)[C@@H](NC(=O)[C@H](CCCc1ccccc1)CC(=O)NO)C(C)C
4,5.4 nM,CNC(=O)[C@@H](NC(=O)[C@@H](CC(=O)NO)CC(C)C)C1CCCCC1
5,3 nM,CNC(=O)[C@@H](NC(=O)[C@@H](CC(=O)NO)CC(C)C)C(C)(C)C [RO-319790]
